{"source": "ChEMBL document CHEMBL3526009", "about": "“Breast cancer resistance protein (ABCG2) determines distribution of genistein phase II metabolites: reevaluation of the roles of ABCG2 in the disposition of genistein” (Drug Metab Dispos, 2012)", "key": {"[1]": {"assay": "Biliary excretion in BCRP-/- mouse treated with genistein measured after 2.5 hrs post intestinal perfusion by UPLC-MS/MS analysis", "assay_type": "ADME, Bile", "conditions": "in vivo, other", "outline": "(§1)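 Gallbladder bile taken after 2.5 h of simultaneous small intestine/colon perfusion with 10 μM genistein (HBSS pH 7.4, 0.191 ml/min) in FVB or Bcrp1(−/−) mice (n = 4). Bile diluted 20-fold in HBSS, daidzein internal standard in acetonitrile added, dried and reconstituted. Genistein and conjugates quantified by UPLC-MS/MS.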"}, "Blood": {"tested_on": "Blood", "assay": "Stability in Wistar rat blood at 3 uM up to 4 hrs by UPLC-MS/MS analysis", "assay_type": "ADME, tissue-based", "outline": "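Genistein glucuronide mixture (G-7-G plus G-4′-G, 3 μM) with 3.8 μM genistein incubated in fresh rat whole blood, 37°C shaking water bath. Sampled at 0, 60, 120 and 240 min. Reaction stopped with acetonitrile containing daidzein internal standard. Genistein and conjugates quantified by UPLC-MS/MS using multiple reaction monitoring. n = 3.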"}, "[2]": {"assay": "Stability in potassium phosphate buffer at pH 7.4 up to 4 hrs", "assay_type": "physicochemical", "conditions": "pH 7.4, 4 h", "outline": "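Negative control run under the blood-incubation conditions but in 50 mM potassium phosphate buffer, pH 7.4, instead of blood. Genistein glucuronides (G-7-G plus G-4′-G, with aglycone) or sulfates (G-7-S plus G-4′-S, with aglycone) held at 37°C in a shaking water bath up to 4 h. Sampled at 0, 60, 120 and 240 min and read by UPLC-MS/MS.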"}, "[3]": {"assay": "Biliary excretion in wild-type FVB mouse treated with genistein measured after 2.5 hrs post intestinal perfusion by UPLC-MS/MS analysis", "assay_type": "ADME, Bile", "conditions": "in vivo, other", "outline": "as §1"}}, "data": [{"smiles": "O=C(O)[C@H]1O[C@@H](Oc2cc(O)c3c(=O)c(-c4ccc(O)cc4)coc3c2)[C@H](O)[C@@H](O)[C@@H]1O", "values": [{"measurement": "Drug excretion", "setting": "[1]", "value": "metabolite_detected"}, {"measurement": "Stability", "setting": "Blood", "value": "Stable"}, {"measurement": "Stability", "setting": "[2]", "value": "Stable"}, {"measurement": "Drug excretion", "setting": "[3]", "value": "metabolite_detected"}]}]}
